Reference: ChEMBL document CHEMBL1148942, “Cucurbitane triterpenoids from Leucopaxillus gentianeus” (J Nat Prod, 2004)

How the values were obtained:
Assay type in all cases: functional, cell-based
HepG2 = assay: Cytotoxicity against human HepG2 cells after 24 hrs by MTT assay; details: HepG2, 24 h
In short: (§1)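 ATCC cells kept adherent at 37 °C, 5% CO2 (A549: F12K + 10% FBS; HepG2, MCF-7: MEM + 1 mM pyruvate + 10% FBS; CAKI 1: McCoy's + 10% FBS). Seeded and grown 24 h, then exposed 24 h to compounds in FBS-free medium (final DMSO 0.25%). PBS wash, MTT 0.5 mg/mL in phenol-red-free MEM for 3 h at 37 °C, formazan dissolved in DMSO, read at A540. Two experiments in triplicate; IC50 derived.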

CAKI-1 = assay: Cytotoxicity against human Caki1 cells after 24 hrs by MTT assay; details: CAKI-1, 24 h; in short: as §1
MCF7 = assay: Cytotoxicity against human MCF7 cells after 24 hrs by MTT assay; details: MCF7, 24 h; in short: as §1
A549 = assay: Cytotoxicity against human A549 cells after 24 hrs by MTT assay; details: A549, 24 h; in short: as §1

Structure (SMILES)	IC50 (HepG2) [µM]	IC50 (CAKI-1) [µM]	IC50 (MCF7) [µM]	IC50 (A549) [µM]
CC(=O)O[C@H](C[C@@H](OC(C)=O)C(C)(C)O)[C@@H](C)[C@H]1CC[C@@]2(C)[C@@H]3CC=C4[C@@H](CCC(=O)C4(C)C)[C@]3(C)CC[C@]12CO [LEUCOPAXILLONE A]	96.7	108	7.94	> 300
CC(=O)OC(C)(C)/C=C/C(=O)[C@](C)(O)[C@H]1[C@H](O)C[C@@]2(C)[C@@H]3CC=C4[C@H](C[C@H](O)C(=O)C4(C)C)[C@]3(C)C(=O)C[C@]12C [CUCURBITACIN B]	0.76	7.1	0.78	46.6
CC(=O)O[C@H](C[C@@H](OC(C)=O)C(C)(C)O)[C@@H](C)[C@H]1CC[C@@]2(C)[C@@H]3CC=C4[C@@H](CCC(=O)C4(C)C)[C@]3(C)[C@]3(O)C[C@]12CO3 [LEUCOPAXILLONE B]	86.9	30.3	86.9	155
